SMILES strings stand for the structures. Activity calls are given as the source filed them. Unless noted, no cut-off for these calls is given here.

Consider 11 compounds from ChEMBL document CHEMBL1137753, “Insecticidal heterolignans--tubuline polymerization inhibitors with activity against chewing pests” (Bioorg Med Chem, 2009).

Series [1] has as its system CHO. The experiment in a line: Cytotoxicity against CHO cells assessed as chromatin condensation after 24 hrs by fluorescence microscopy. It counts as cell-based, Cricetulus griseus. To be noted: chinese hamster.
Series [2] deals with CHO. The experiment in a line: Cytotoxicity against CHO cells assessed as chromatin condensation after 48 hrs by fluorescence microscopy. The format is cell-based, Cricetulus griseus. As to conditions: chinese hamster. In outline: (§1)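 Sf9 or CHO cells were seeded in chamber slides the day before treatment and exposed to compound for 48 h. They were then PBS-washed, fixed in ice-cold methanol for 10 min on ice, and rinsed with acetone. After rehydration in PBS, cells were stained with 2 µM DAPI for 30 min. Nuclei were examined by fluorescence microscopy (×40) for chromatin condensation or fragmentation.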

For series [3], the system named is Sf9. The experiment in a line: Cytotoxicity against Spodoptera frugiperda Sf9 cells assessed as chromatin condensation at 1 ppm after 48 hrs by fluorescence microscopy. It counts as functional, cell-based. In outline: as §1
Series [4] relates to Spodoptera frugiperda. The experiment in a line: Insecticidal activity against Spodoptera frugiperda larvae in disk of maize leaf at 500 g/ha treated as spray. It counts as functional, organism-based. In outline: (§2)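 The same acetone/DMF/emulsifier formulation, diluted in emulsifier-containing water, was sprayed onto maize leaf disks. Dried disks were infested with fall armyworm larvae and mortality was assessed after a set time. "+" denotes ≥80% larvae killed; n.a. denotes no larvae killed.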

Series [5] deals with Phaedon cochleariae. The experiment in a line: Insecticidal activity against Phaedon cochleariae larvae in disk of Chinese cabbage leaf at 500 g/ha treated as spray. The format is functional, organism-based. Put shortly: (§3)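 This was sprayed on Chinese cabbage leaf disks. Once dry, disks were infested with mustard beetle larvae and mortality was scored after a set time. "+" denotes ≥80% larvae killed; n.a. denotes none killed.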

Series [6] has as its system Spodoptera frugiperda. The experiment in a line: Insecticidal activity against Spodoptera frugiperda larvae in disk of maize leaf at 20 g/ha treated as spray. The format is functional, organism-based. In outline:
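Maize leaf disks (Zea mays) were sprayed, allowed to dry, then populated with S. frugiperda larvae. Mortality was scored after the desired time; '+' means at least 80% of larvae killed, 'n.a.' means none killed.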

The test system of series [7] is Phaedon cochleariae. Nature of the series: Insecticidal activity against Phaedon cochleariae larvae in disk of Chinese cabbage leaf at 4 g/ha treated as spray. The format is functional, organism-based. In outline:
as §3

The species entered for another series is Bos taurus. Nature of the series: Inhibition of bovine tubulin polymerization. Put shortly: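 Tubulin (>99% pure, 300 µg/sample) was suspended at 4 °C in G-PEM buffer (80 mM PIPES, 2 mM MgCl2, 0.5 mM EGTA, 1.0 mM GTP, pH 6.9) plus 5% glycerol, with or without compound. Colchicine and taxol served as standards. Polymerization at 37 °C was followed as absorbance at 340 nm every 1 min for up to 60 min.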

The subject of series [8] is Sf9. The experiment in a line: Cytotoxicity against Spodoptera frugiperda Sf9 cells assessed as chromatin condensation at 0.14 ppm after 48 hrs by fluorescence microscopy. It counts as functional, cell-based. Put shortly: (§4)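 Sf9 cells seeded in 8-well slide chambers the day before, then exposed to compound for 48 h. After two PBS washes, cells were fixed in ice-cold methanol for 10 min on ice, given two short acetone washes, rehydrated in PBS and stained with Dapi (2 µM) for 30 min. Chromatin condensation/fragmentation scored by fluorescence microscopy with a x40 objective.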

In series [9] the test system is Spodoptera frugiperda. Nature of the series: Insecticidal activity against Spodoptera frugiperda larvae in disk of maize leaf at 4 g/ha treated as spray. The format is functional, organism-based. In outline:
as §2

The test system of series [10] is Phaedon cochleariae. Nature of the series: Insecticidal activity against Phaedon cochleariae larvae in disk of Chinese cabbage leaf at 20 g/ha treated as spray. It counts as functional, organism-based. In outline:
as §3

Series [11] has as its system Sf9. Nature of the series: Cytotoxicity against Spodoptera frugiperda Sf9 cells assessed as chromatin condensation at 10 ppm after 48 hrs by fluorescence microscopy. It counts as functional, cell-based. In outline: as §1
The test system of series [12] is Phaedon cochleariae. The experiment in a line: Insecticidal activity against Phaedon cochleariae larvae in disk of Chinese cabbage leaf treated as spray. It counts as functional, organism-based.
Series [13] relates to Spodoptera frugiperda. The experiment in a line: Insecticidal activity against Spodoptera frugiperda larvae in disk of maize leaf treated as spray. It counts as functional, organism-based.
For series [14], the system named is Sf9. Nature of the series: Cytotoxicity against Spodoptera frugiperda Sf9 cells assessed as chromatin condensation at >10 ppm after 48 hrs by fluorescence microscopy. The format is functional, cell-based. Put shortly: as §4

On to `COc1cc(OC)cc(C2C3=C(COC3=O)Nc3cc(OC)c(OC)cc32)c1` (stereo not given), for which the Activity entry in the series with CHO [1] and with CHO [2] was “Toxic” in each case. Also, the result with Sf9 [3], with Spodoptera frugiperda [4] and in the series on Phaedon cochleariae [5] was Active.
Regarding `COc1ccc2c(c1)NC1=C(C(=O)OC1)C2c1cc(OC)c(OC)c(OC)c1` (stereo not given), the result with Spodoptera frugiperda [6] and with Phaedon cochleariae [5] was Active.
Take `CCN1C2=C(C(=O)OC2)C(c2cc(OC)cc(OC)c2)c2cc3c(cc21)OCO3` (stereo not given): the Activity result in the series with CHO [1] and in the series on CHO [2] was “Toxic” each time. In addition, the outcome with Sf9 [3], in the series on Spodoptera frugiperda [4] and in the series with Phaedon cochleariae [5] was Active.
As for `COc1cc(OC)cc(C2C3=C(COC3=O)Nc3c(OC)cc(OC)cc32)c1` (stereo not given), the outcome with Phaedon cochleariae [7] and in the series with Spodoptera frugiperda [4] was Active.
As for `CC(=O)O[C@H]1C(=O)[C@@]2(C)[C@H]([C@H](OC(=O)c3ccccc3)[C@]3(O)C[C@H](OC(=O)[C@H](O)[C@@H](NC(=O)c4ccccc4)c4ccccc4)C(C)=C1C3(C)C)[C@]1(OC(C)=O)CO[C@@H]1C[C@@H]2O`, the inhibition result in the series listed under Bos taurus was “inactive”.
With `CCOc1ccc2c(c1)NC1=C(C(=O)OC1)C2c1cc(OC)cc(OC)c1` (stereo not given), the outcome with Sf9 [8], in the series with Spodoptera frugiperda [9] and with Phaedon cochleariae [5] was Active. For the same compound, the Activity entry in the series on CHO [1] and with CHO [2] was “Toxic” throughout.
As to `COc1cc(OC)cc(C2C3=C(COC3=O)Nc3cc4c(cc32)OCO4)c1` (stereo not given), the outcome in the series on Spodoptera frugiperda [6] and in the series on Phaedon cochleariae [10] was Active.
For the compound `O=C1OCC2=C1C(c1ccccc1Cl)c1cc3c(cc1N2)OCO3` (stereo not given), in the series on Sf9 [11], the outcome was Active. Also, the result in the series with Phaedon cochleariae [12] and in the series with Spodoptera frugiperda [13] was inactive. Also, the Activity result in the series with CHO [1] and with CHO [2] was “Toxic” in each case.
With `COc1cc(OC)cc([C@@H]2C3=C(COC3=O)Nc3cc(OC)ccc32)c1`, the Activity result with CHO [1] and with CHO [2] was “Toxic” each time. Besides, the outcome in the series on Sf9 [14] was Active.
Regarding `COc1cc(OC)cc(C2C3=C(COC3=O)Nc3c2ccc(OC)c3OC)c1` (stereo not given), the outcome in the series with Sf9 [8], in the series on Spodoptera frugiperda [9] and in the series on Phaedon cochleariae [10] was Active. The Activity entry in the series with CHO [1] and in the series on CHO [2] was “Toxic” throughout. Also, the inhibition entry in the series filed under Bos taurus was “Active”.
For the compound `COc1cc2c(c(OC)c1OC)-c1ccc(OC)c(=O)cc1[C@@H](NC(C)=O)CC2` [COLCHICINE], the outcome with Sf9 [8] was Active. Besides, the Activity entry in the series with CHO [1] and in the series with CHO [2] was “Toxic” in each case. Further, the inhibition result in the series listed under Bos taurus is “Active”.
